The record followed here is ChEMBL document CHEMBL1128739, “Structure-activity relationships in the 8-amino-6,7,8,9-tetrahydro-3H-benz[e]indole ring system. 2. Effects of 8-amino nitrogen substitution on serotonin receptor binding and pharmacology” (J Med Chem, 1995).

Usually Ki stands for the equilibrium dissociation constant of an inhibitor or competing ligand from its target. For orientation: ED50 means the midpoint of the dose-response relation. Broadly, the inhibition is the relative decrease from the control value, in per cent.

Assay [1] deals with T1, 5-hydroxytryptamine receptor 1B (Homo sapiens, UniProt P28222). Nature of the assay: In vitro binding affinity against cloned mammalian 5-hydroxytryptamine 1D receptor beta expressed in CHO cells, by using [3H]5-HT as radioligand. The assay is classed as cell-based. An outline of the steps: (§1)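 Membranes from CHO cells stably expressing the cloned receptor, made by mechanical disruption in ice-cold Tris/EDTA/EGTA pH 7.4 and differential centrifugation. [3H]serotonin at 1.7 nM in 50 mM Tris, 5 mM MgCl2, 0.1% ascorbic acid, pH 7.4. 11 drug concentrations in duplicate, 1 h at room temperature protected from light, then filtration. Excess serotonin defines nonspecific binding. One-site IC50 fit, Ki by Cheng-Prusoff.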
T1 sequence (P28222 whole entry): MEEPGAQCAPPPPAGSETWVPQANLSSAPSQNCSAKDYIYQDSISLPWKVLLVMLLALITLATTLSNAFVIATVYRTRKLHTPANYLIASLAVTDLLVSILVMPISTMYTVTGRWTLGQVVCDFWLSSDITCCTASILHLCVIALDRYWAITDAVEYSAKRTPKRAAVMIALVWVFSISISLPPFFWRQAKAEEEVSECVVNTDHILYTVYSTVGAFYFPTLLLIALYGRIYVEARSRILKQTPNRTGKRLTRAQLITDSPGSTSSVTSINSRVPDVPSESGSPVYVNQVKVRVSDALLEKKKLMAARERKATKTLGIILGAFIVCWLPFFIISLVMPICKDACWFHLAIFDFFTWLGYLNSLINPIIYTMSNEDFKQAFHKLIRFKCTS

Assay [2] concerns the target T2, D(2) dopamine receptor (Rattus norvegicus, UniProt P61169). Nature of the assay: In vitro binding affinity against cloned mammalian Dopamine receptor D2 expressed in CHO cells using [3H]U-86170 as radioligand. It counts as cell-based. The method in brief:
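Membranes from CHO cells (20-60 μg protein) in 20 mM HEPES, 10 mM MgSO4, pH 7.4. Nonspecific binding defined with excess haloperidol. 11 concentrations, each in duplicate. Incubated 1 h at room temperature, then filtered and counted. IC50 from a one-site competition fit, converted to Ki by Cheng-Prusoff.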

A further assay has as its target D(3) dopamine receptor (Rattus norvegicus, UniProt P19020). Nature of the assay: In vitro binding affinity against cloned mammalian Dopamine receptor D3 expressed in CHO cells by, using [3H]-spiperone as radioligand. It counts as cell-based.
Assay [3] has as its system Rattus norvegicus. The assay is described as follows: (§2) The compound was tested in vivo for biochemical effect against the changes in different brain area levels of DOPA in reserpinized rat limbic system at dose 12.5 uM/kg; Partial effect. It counts as functional, organism-based. The method in brief: (§3)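 Male Sprague-Dawley rats (200-300 g) pretreated with reserpine 5 mg/kg sc 18 h before. Injection volume 5 mL/kg, test solutions at neutral pH. DOPA and 5-HTP in limbic system, striatum and hemispheres measured by HPLC with electrochemical detection. Dose-response curves from four to six dose levels (n = 4) per brain area.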

For assay [4], the system named is Rattus norvegicus. The assay is described as follows: In vivo changes in different brain area levels of 5-HTP in reserpinized rat corpus striatum. It counts as functional. The method in brief:
(§4)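 Male Sprague-Dawley rats (200-300 g) pretreated with reserpine 5 mg/kg sc 18 h before. Injection volume 5 mL/kg at neutral pH. Brain-region 5-HTP measured by HPLC with electrochemical detection. Dose-response curves used four to six doses, n = 4.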

Assay [5] deals with Rattus norvegicus. Nature of the assay: The compound was tested in vivo for biochemical effect against the changes in different brain area levels of DOPA in reserpinized rat corpus striatum at dose 12.5 uM/kg; Partial effect. It counts as functional, organism-based. An outline of the steps: as §3
Assay [6] has as its system Rattus norvegicus. Nature of the assay: In vivo changes in different brain area levels of 5-HTP in reserpinized rat limbic system. It counts as functional. The method in brief:
as §4

Assay [7] concerns Rattus norvegicus. Nature of the assay: In vivo for biochemical effect against brain area levels of 5-HTP in reserpinized rat hemispheres (mainly cortex). The assay is classed as functional. The method in brief: as §3
The subject of assay [8] is Rattus norvegicus. Nature of the assay: The compound was tested in vivo for biochemical effect against the changes in different brain area levels of DOPA in reserpinized rat hemispheres (mainly cortex) at dose 12.5 uM/kg; Inactive. It counts as functional, organism-based. An outline of the steps: as §3
Assay [9] deals with 5-hydroxytryptamine receptor 1D (Homo sapiens, UniProt P28221). Nature of the assay: In vitro binding affinity against cloned mammalian 5-hydroxytryptamine 1D receptor alpha expressed in CHO cells, by using [3H]5-HT as radioligand. The assay is classed as cell-based. An outline of the steps: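 Competition binding on CHO-cell membranes (20-60 μg protein) in 50 mM Tris, 5 mM MgCl2, 0.1% ascorbic acid, pH 7.4. Nonspecific binding defined with excess serotonin. 11 drug concentrations, each in duplicate. Incubated 1 h at room temperature, protected from light, then filtered and scintillation counted. IC50 taken from a one-site fit; Ki by Cheng-Prusoff.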
Sequence of 5-hydroxytryptamine receptor 1D (P28221 whole entry): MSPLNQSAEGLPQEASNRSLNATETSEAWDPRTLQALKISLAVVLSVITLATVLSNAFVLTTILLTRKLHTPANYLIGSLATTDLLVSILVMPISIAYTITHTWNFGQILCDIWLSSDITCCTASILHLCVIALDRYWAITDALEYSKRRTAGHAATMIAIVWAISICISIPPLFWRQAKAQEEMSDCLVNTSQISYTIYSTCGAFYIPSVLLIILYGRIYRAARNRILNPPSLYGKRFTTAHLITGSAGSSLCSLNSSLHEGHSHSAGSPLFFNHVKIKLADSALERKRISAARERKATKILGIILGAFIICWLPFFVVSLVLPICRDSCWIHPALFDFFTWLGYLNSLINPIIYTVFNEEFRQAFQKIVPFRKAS

The subject of assay [10] is Rattus norvegicus. Nature of the assay: The compound was tested in vivo for biochemical effect against the changes in different brain area levels of DOPA in reserpinized rat limbic system at dose 50 uM/kg; Inactive. The assay is classed as functional, organism-based.
The subject of assay [11] is Rattus norvegicus. The assay is described as follows: The compound was tested in vivo for biochemical effect against the changes in different brain area levels of DOPA in reserpinized rat corpus striatum at dose 50 uM/kg; Inactive. It counts as functional, organism-based. The method in brief: as §3
Assay [12] concerns Rattus norvegicus. The assay is described as follows: The compound was tested in vivo for biochemical effect against the changes in different brain area levels of DOPA in reserpinized rat hemispheres (mainly cortex)at dose 50 uM/kg; Inactive. It counts as functional, organism-based.
Assay [13] addresses T1, 5-hydroxytryptamine receptor 1B. The assay is described as follows: The compound was tested in vitro for binding affinity against cloned mammalian 5-hydroxytryptamine 1D receptor beta expressed in CHO cells, by using [3H]5-HT as radioligand. The assay is classed as cell-based. More on the design: concentration or dose not given beside the values. The settings on record: concentration not given here. The method in brief:
as §1

Assay [14] addresses T2, D(2) dopamine receptor. The assay is described as follows: Binding affinity rat Dopamine receptor D2 expressed in CHO-K1 cells by [3H]U-86170 displacement. The assay is classed as cell-based.
Assay [15] has as its system Rattus norvegicus. Nature of the assay: The compound was tested in vivo for biochemical effect against the changes in different brain area levels of DOPA in reserpinized rat limbic system at dose 12.5 uM/kg; inactive. It counts as functional, organism-based. An outline of the steps: as §3
The test system of assay [16] is Rattus norvegicus. Nature of the assay: The compound was tested in vivo for biochemical effect against the changes in different brain area levels of DOPA in reserpinized rat corpus striatum. The assay is classed as functional. The method in brief:
as §3

The subject of assay [17] is Rattus norvegicus. Nature of the assay: The compound was tested in vivo for biochemical effect against the changes in different brain area levels of DOPA in reserpinized rat hemispheres (mainly cortex)at does 12.5 uM/kg; inactive. The assay is classed as functional, organism-based. The method in brief: as §3
Assay [18] deals with Rattus norvegicus. The assay is described as §2. The assay is classed as functional, organism-based. The source holds these as a separate data set.
In assay [19] the test system is Rattus norvegicus. Nature of the assay: The compound was tested in vivo for biochemical effect against the changes in different brain area levels of DOPA in reserpinized rat hemispheres (mainly cortex)at dose 12.5 uM/kg; Partial effect. It counts as functional, organism-based.
For assay [20], the system named is Rattus norvegicus. The assay is described as follows: The compound was tested in vivo for biochemical effect against the changes in different brain area levels of DOPA in reserpinized rat limbic system; Inactive. It counts as functional, organism-based.
In assay [21] the test system is Rattus norvegicus. Nature of the assay: The compound was tested in vivo for biochemical effect against the changes in different brain area levels of 5-HTP in reserpinized rat corpus striatum at does 50 uM/kg; Partial effect. It counts as functional, organism-based.
The test system of assay [22] is Rattus norvegicus. Nature of the assay: The compound was tested in vivo for biochemical effect against the changes in different brain area levels of DOPA in reserpinized rat corpus striatum at does 50 uM/kg; Inactive. It counts as functional, organism-based.
Assay [23] has as its system Rattus norvegicus. Nature of the assay: The compound was tested in vivo for biochemical effect against the changes in different brain area levels of 5-HTP in reserpinized rat limbic system at dose 50 uM/kg; Partial effect. The assay is classed as functional, organism-based.
The subject of assay [24] is Rattus norvegicus. Nature of the assay: The compound was tested in vivo for biochemical effect against the changes in different brain area levels of 5-HTP in reserpinized rat hemispheres (mainly cortex)at does 50 uM/kg; Partial effect. The assay is classed as functional, organism-based.
Assay [25] concerns Rattus norvegicus. The assay is described as follows: (§5) The compound was tested in vivo for biochemical effect against the changes in different brain area levels of DOPA in reserpinized rat hemispheres (mainly cortex)at does 50 uM/kg; Inactive. It counts as functional, organism-based.
Assay [26] addresses D(3) dopamine receptor (Rattus norvegicus) (UniProt P19020). Nature of the assay: The compound was tested in vitro for binding affinity against cloned mammalian Dopamine receptor D3 expressed in CHO cells by, using [3H]-spiperone as radioligand. The settings on record: concentration not given here. The assay is classed as cell-based. An outline of the steps: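 Cloned D3 receptor came from CHO cell membranes (20-60 μg protein). These were incubated 1 h at room temperature with [3H]spiperone (123 Ci/mmol, 0.5 nM) in 20 mM HEPES, 10 mM MgCl2, 150 mM NaCl, 1 mM EDTA, pH 7.4. Excess haloperidol defined nonspecific binding. There were 11 concentrations in duplicate. After filtration and scintillation counting, IC50 came from a one-site competition fit and Ki from Cheng-Prusoff.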

Assay [27] has as its system Rattus norvegicus. Nature of the assay: The compound was tested in vivo for biochemical effect against the changes in different brain area levels of DOPA in reserpinized rat limbic system at does 50 uM/kg; Inactive. The assay is classed as functional, organism-based. An outline of the steps: as §3
In assay [28] the test system is Rattus norvegicus. Described as §5. It counts as functional, organism-based. An outline of the steps:
as §3
The source holds these as a separate data set.

Assay [29] concerns Rattus norvegicus. The assay is described as follows: The compound was tested in vivo for biochemical effect against the changes in different brain area levels of DOPA in reserpinized rat hemispheres (mainly cortex); inactive at the highest dose tested (3.1). The assay is classed as functional, organism-based. The method in brief:
as §3

Structures are written as SMILES. Calls of active or inactive are those of the source. No cut-off for these calls is given here.

T2 sequence (P61169 whole entry): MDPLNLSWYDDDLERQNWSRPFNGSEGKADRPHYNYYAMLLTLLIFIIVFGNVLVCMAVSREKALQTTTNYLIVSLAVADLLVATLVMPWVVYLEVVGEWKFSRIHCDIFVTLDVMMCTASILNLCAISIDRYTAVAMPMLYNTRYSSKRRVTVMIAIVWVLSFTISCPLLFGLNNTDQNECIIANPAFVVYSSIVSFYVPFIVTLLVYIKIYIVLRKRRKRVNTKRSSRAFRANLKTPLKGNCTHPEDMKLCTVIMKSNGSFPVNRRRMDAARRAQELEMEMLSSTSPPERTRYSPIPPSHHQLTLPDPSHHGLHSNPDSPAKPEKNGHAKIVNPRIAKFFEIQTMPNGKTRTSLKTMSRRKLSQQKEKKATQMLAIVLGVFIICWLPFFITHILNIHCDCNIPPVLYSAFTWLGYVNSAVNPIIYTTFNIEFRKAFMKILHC
Sequence of D(3) dopamine receptor (P19020 whole entry): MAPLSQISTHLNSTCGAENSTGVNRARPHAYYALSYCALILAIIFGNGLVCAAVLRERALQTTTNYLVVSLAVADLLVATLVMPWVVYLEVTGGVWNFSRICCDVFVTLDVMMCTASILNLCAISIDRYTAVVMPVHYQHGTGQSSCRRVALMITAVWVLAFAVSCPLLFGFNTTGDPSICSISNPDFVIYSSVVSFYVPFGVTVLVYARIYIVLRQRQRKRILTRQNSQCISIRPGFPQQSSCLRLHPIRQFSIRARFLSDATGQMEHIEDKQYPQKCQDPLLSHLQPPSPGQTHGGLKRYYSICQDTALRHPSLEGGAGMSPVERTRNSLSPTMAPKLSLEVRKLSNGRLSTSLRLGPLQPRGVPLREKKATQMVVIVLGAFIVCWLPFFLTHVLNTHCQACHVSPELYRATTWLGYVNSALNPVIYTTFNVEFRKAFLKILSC
Sequence of D(3) dopamine receptor (Rattus norvegicus) (P19020 whole entry): as above

In the case of `CN(C)[C@@H]1CCc2ccc3[nH]cc(C=O)c3c2C1`, the Ki in assay [1] stood at 20 nM; at D(2) dopamine receptor [2] (read-out: Ki), 13 nM; at D(3) dopamine receptor (read-out: Ki), 265 nM. Moreover, the ED50 entry in the assay on Rattus norvegicus [3] was “Weak activity”; in the assay on Rattus norvegicus [4], 0.95 µmol/kg; in the assay with Rattus norvegicus [5], “Weak activity”; in the assay on Rattus norvegicus [6] it was 2.9 µmol/kg; with Rattus norvegicus [7], 0.56 µmol/kg. Also, the ED50 entry with Rattus norvegicus [8] is “inactive”.

For `CCCN(CCCOc1cccc(Cl)c1)C1CCc2ccc3[nH]cc(C=O)c3c2C1` (configuration not stated), the Ki in [1] was 187 nM; in assay [9] it was 5.1 nM; on D(2) dopamine receptor [2] (read-out: Ki) it was 28 nM; on D(3) dopamine receptor (read-out: Ki) it was 159 nM. The ED50 entry in the assay with Rattus norvegicus [10], in the assay on Rattus norvegicus [11] and in the assay with Rattus norvegicus [12] was “inactive” each time. Besides, the ED50 worked out at 4.01 µmol/kg in the assay with Rattus norvegicus [4], 4.79 µmol/kg in the assay with Rattus norvegicus [6] and 5.12 µmol/kg in the assay on Rattus norvegicus [7].

Consider `C=CCN(CCC)C1CCc2ccc3[nH]ccc3c2C1` (configuration not stated), for which the Ki in assay [9] was 35 nM; at D(2) dopamine receptor [14] it was 42 nM; at D(3) dopamine receptor (read-out: Ki), 77 nM. The compound further had an inhibition in assay [13] of less than 45%. Moreover, the ED50 result in the assay with Rattus norvegicus [15] and with Rattus norvegicus [17] was “inactive” each time. For the same compound, the ED50 was determined as 0.18 µmol/kg in the assay on Rattus norvegicus [4] and 0.97 µmol/kg with Rattus norvegicus [16].

Turning to `O=Cc1c[nH]c2ccc3c(c12)CC(N1CCCC1)CC3` (configuration not stated), the Ki on D(2) dopamine receptor [2] (read-out: Ki) is greater than 1000 nM; on D(3) dopamine receptor (cho), “Not Active”. In addition, the ED50 result in the assay on Rattus norvegicus [18] is “Weak activity”; in the assay with Rattus norvegicus [4], 0.58 µmol/kg; in the assay on Rattus norvegicus [5], “Weak activity”; in the assay on Rattus norvegicus [19] it was “Weak activity”; in the assay on Rattus norvegicus [6], 0.58 µmol/kg; with Rattus norvegicus [7], 0.86 µmol/kg.

On to `CCCN(CCC)CC1CCc2ccc3[nH]cc(C=O)c3c2C1` (configuration not stated), for which the Ki result on D(2) dopamine receptor [2] (cho) is given as “Not Active”. Besides, the ED50 result in the assay on Rattus norvegicus [20], with Rattus norvegicus [22] and in the assay on Rattus norvegicus [25] was “inactive” throughout. The ED50 entry in the assay with Rattus norvegicus [21], in the assay with Rattus norvegicus [23] and in the assay with Rattus norvegicus [24] was “Weak activity” throughout.

Consider `CN(C)[C@H]1CCc2ccc3[nH]ccc3c2C1`, for which the inhibition constant Ki in assay [1] worked out at 1690 nM. This compound also yielded an inhibition in [26] of less than 45%.

Regarding `CN(C)[C@H]1CCc2ccc3[nH]cc(C=O)c3c2C1`, on D(2) dopamine receptor [2] (read-out: Ki), the Ki was determined as 250 nM. The ED50 result in the assay on Rattus norvegicus [27], in the assay on Rattus norvegicus [11] and in the assay with Rattus norvegicus [28] was “inactive” in each case. The ED50 with Rattus norvegicus [4] amounted to 12.1 µmol/kg; in the assay with Rattus norvegicus [6] it was 13.1 µmol/kg; with Rattus norvegicus [7], 15.3 µmol/kg.

Consider `CCCN(CCC)[C@@H]1CCc2ccc3[nH]ccc3c2C1`, for which the ED50 result with Rattus norvegicus [29] was “inactive”.
